# Screening data: PubChem, several laboratories
# Shown are actives, neighbours in structure and some others; about 9.2% of the full set was active somewhere.
# Dynein transport – blocks dynein driven cargo transport along microtubules. 3617.4 mouse cells, GR-EGFP nuclear translocation imaging; test concentration mostly 20 µM; stimulated with dexamethasone, 1 µM; active compounds read low. z-score, hits read low. hit rate 0.47% among 220,000;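 active = plate z-score of nuclear minus cytoplasmic receptor signal below a set negative limit, without overly bright fluorescence or cell loss, cut at about -3.5 in these data, passing the limit was not always enough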;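 note: z-score of nuclear minus cytoplasmic ring GR-EGFP intensity difference per well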
#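 Buffer or medium – tet-free medium with charcoal-stripped serum · Signal – automated 10x imaging of fixed Hoechst-stained cells · Also added – dexamethasone agonist, 1.0 µM final, for 30 min · Incubation – induction 48 h, compound 1 h, agonist 30 min · Read-out – GR-EGFP nuclear translocation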
# HCT116 PTEN-null – PTEN-deleted cell growth suppression. hit rate 1.2% among 140,000. HCT116 PTEN-null viability, CellTiter-Glo, 60 h; active compounds read low. AID 827. viability, % at 10 µM;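 active = viability at or below a set limit, 4 SD under the median of all tested compounds, cut at about 3.7% in these data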;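 note: PTEN knockout HCT116 line with beta catenin targeted HCT116 as companion control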
# Autophagy HCS – autophagy modulation, high-content screen. MEF GFP-LC3 puncta imaging; test concentration mostly 10 µM. calls only at 10 µM (by protocol). hit rate 0.98% among 190,000. AID 463193;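 active = percentage of spot-positive cells more than 3 SD above its plate mean, without a fluorescence outlier flag or 80% toxicity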;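 note: spot-positive cell cutoff set from DMSO-treated cells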
# HCT116 bCat-KO – beta-catenin-lacking colon tumor cell growth suppression. AID 818. viability, % at 10 µM. HCT116 beta-catenin knockout viability, CellTiter-Glo, 60 h; active compounds read low. hit rate 1.5% among 140,000;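 active = viability at or under a set limit, the compound median less 4 SD, cut at about 6% in these data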;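 note: 0% = Hyamine 1622 control at 20 µM and 100% = untreated cell control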
# Lmaj promast – reduces viability of Leishmania major promastigotes; resazurin fluorescence viability; inhibition, % at 10 µM; AID 1063; hit rate 9% among 200,000; in the data active = inhibition above about 50%;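 note: promastigotes grown with compound for 44 hours at 28 °C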
# The depositor's hits bear a star; i = inactive; nt = no result shown; + = active, no number.
SMILES,Dynein transport,HCT116 PTEN-null,Autophagy HCS,HCT116 bCat-KO,Lmaj promast
CCC(CC)NC(=O)COc1ccc(OC)cc1C=O,-0.34,nt,i,nt,-5
CCOC(=O)C(Oc1ccc2c(-c3ccccc3)cc(=O)oc2c1C)c1ccccc1 (stereo not drawn),0.61,59,i,71,100*
COc1ccc(S(=O)(=O)N2CCOCC2)cc1NC(=O)COC(=O)C1COc2ccccc2O1 (stereo not drawn),0.93,93,i,95,66*
NS(=O)(=O)c1ccc(CCNC(=O)c2cccc(OC(F)F)c2)cc1,-0.41,nt,+,nt,6
O=S(=O)(Cc1ccccc1)N1CCc2ccccc21,-0.62,44,i,60,100*
C(/CCc1ccccc1)=N\Nc1nc2ccccc2[nH]1,-0.061,nt,i,nt,67*
Cc1noc(C)c1COc1cccc(C(=O)NC(C)(C)C)c1,-1.3,nt,i,nt,-1
CCc1ccc(N2C(=O)Cc3c2nc(N)c(C#N)c3N)cc1,-0.49,85,i,89,7
Cc1nc(C(=O)NCCC(C)C)sc1C1(C)CC(c2ccccc2)=NO1 (stereo not drawn),0.26,nt,nt,nt,nt
Cc1ccc(NC(=S)NC2CC3CCC(C2)N3Cc2ccco2)cc1C (stereo not drawn),0.039,83,i,75,100*
O=C1/C(=C/c2cccnc2)CC/C1=C\c1cccnc1,-2.5,nt,i,nt,82*
CCn1cc(C(=O)N=c2sc3ccccc3n2C)c(=O)c2ccc(C)nc21,0.46,nt,i,nt,89*
Cc1ccc(NC2=NCC(=O)N2Cc2cccs2)cc1C,-0.74,nt,i,nt,-1
O=Cc1c(OCc2ccccc2)ccc2ccccc12,-0.13,nt,i,nt,82*
Cc1cc(Cl)ccc1OCC(=O)N/N=C1\CC2C=CCC12 (stereo not drawn),0.33,107,i,105,-9
O=C(Nc1cc(S(=O)(=O)N2CCCCC2)ccc1O)c1ccccc1NS(=O)(=O)c1ccc(F)cc1,-0.6,86,i,96,-9
COc1ccc(COc2cc(-c3cccc(OC)c3)nc3ccc(N)cc23)cc1,-0.31,14,i,14,76*
O=C1/C(=C\c2cccnc2)CCc2ccccc21,-2.3,11,i,21,100*
O=C(CCN1CCN(Cc2ccccc2)CC1)Nc1ccc(OCc2ccccc2)cc1,-0.035,70,i,70,10
CCCNC(=O)NC(=O)COC(=O)c1cccc(NS(=O)(=O)c2ccc(F)c(F)c2)c1,-0.13,93,i,85,55*
NC(=S)N=Nc1c(O)n(CCCl)c2ccccc12,0.51,nt,i,nt,-5
Cc1c(C(=O)Oc2cccc3cccnc23)cccc1[N+](=O)[O-],-0.091,nt,i,nt,98*
COc1ccc2c(c1OC)C(=O)N1N=C(c3ccc(Br)cc3)CC21 (stereo not drawn),0.72,107,i,101,17
O=C(Nc1cc(Cl)ccc1Oc1ccccc1)c1ccccc1F,0.46,66,i,66,2
Cc1cccc(NC(=O)CSc2nnc(-c3ccco3)c(-c3ccco3)n2)c1,-1.5,nt,i,nt,68*
SMILES,Dynein transport,HCT116 PTEN-null,Autophagy HCS,HCT116 bCat-KO,Lmaj promast
COc1ccccc1NC(=S)N(CCN1CCOCC1)Cc1ccccc1F,0.22,nt,i,nt,6
CC(=O)c1cccc(NC(=O)COC(=O)c2ccc(S(C)(=O)=O)c([N+](=O)[O-])c2)c1,0.3,nt,i,nt,-2
CC(=O)NN1C(=O)c2ccc(Oc3cccc([N+](=O)[O-])c3)cc2C1=O,1.5,92,i,94,2
Cc1cc(N/N=C/c2ccc(O)c(C)c2O)nc(-c2ccccc2O)n1,-0.69,1.8*,nt,1.7*,93*
CCCn1c(SCC(=O)Nc2cccc(S(=O)(=O)N(C)C)c2)nc2ccccc2c1=O,0.13,nt,nt,nt,nt
Cc1ccc(-c2csc(NC(=O)/C=C/c3ccco3)c2C(=O)O)cc1,0.98,nt,i,nt,-1
O=C(NC(=S)N1CCN(c2ccc(Cl)cc2[N+](=O)[O-])CC1)c1cccs1,-0.23,54,i,47,75*
Cc1ccc(C(=O)NCCSc2ccc(Cl)cc2)cc1S(=O)(=O)Nc1ccccc1,1.2,60,i,69,97*
Cc1ccc(C)c(OCCn2cc(/C=C(/C#N)C(=O)NCC3CCCO3)c3ccccc32)c1 (stereo not drawn),3,68,i,82,98*
CCOc1ccccc1C(=O)Nc1cc(OC)ccc1OC,0.92,79,+,94,18
Nn1c(COc2ccc(Cl)cc2)nc2ccccc2c1=O,-0.22,103,i,95,41
O=C1/C(=C\c2ccc([N+](=O)[O-])cc2)CCc2ccccc21,-0.37,69,i,67,4
Cc1ccc(N(CC(=O)NCc2ccncc2)S(C)(=O)=O)cc1,-0.55,92,i,97,-7
Cc1cc(C)cc(N2CCCn3c2nc2c3c(=O)n(CC(=O)OCc3ccccc3)c(=O)n2C)c1,0.073,89,i,73,30
O=C(Cc1cc(=O)[nH][nH]1)N/N=C/C=C/c1ccccc1,0.22,77,i,67,72*
CCN(CC)CCOc1c(Br)ccc2c1sc1nc3n(c(=O)c12)CCC3,-0.84,30,i,22,80*
Clc1cccc(OCCN2CCOCC2)c1,0.18,87,i,74,7
Cc1ccc(S(=O)(=O)NC2c3cccc4cccc(c34)C2Sc2ncccn2)cc1 (stereo not drawn),-0.37,61,i,61,14
O=C(Nc1nccs1)c1cc2sccc2n1Cc1ccc(Cl)cc1,1.8,75,+,52,5
CCCCCCc1nc2ccccc2c(=O)n1NC(=O)c1c(O)c2c(n(CC(C)C)c1=O)CCCC2,1.3,21,i,19,54*
COC(=O)c1ccccc1NC(=O)N1CCN(Cc2ccco2)CC1,-0.78,nt,i,nt,-4
O=C(O)c1cccc(Oc2ccc([N+](=O)[O-])cc2)c1,0.8,98,i,95,59*
O=C(N/N=C/c1ccncc1)c1ccc(COc2cccc3cccnc23)cc1,-1,nt,i,nt,2
O=C(COC(=O)C(Cc1ccccc1)NC(=O)c1ccccc1)c1ccccc1 (stereo not drawn),-0.36,92,i,92,-5
Cc1ccc2nc3c(c(Nc4ccc5c(c4)OCCO5)c2c1)CCC3,-1,24,i,17,98*
SMILES,Dynein transport,HCT116 PTEN-null,Autophagy HCS,HCT116 bCat-KO,Lmaj promast
C=C(C)CNC(=S)N1CCNC(=O)C1CC(=O)OC (stereo not drawn),2.1,101,i,97,78*
C/C(=N\NC(=S)Nc1cc(S(=O)(=O)N2CCOCC2)ccc1Cl)c1ccccc1F,-0.61,60,i,59,71*
COC(=O)/C=C/c1sc2nc(C)cc(C)c2c1N=CN(C)C,1.6,nt,i,nt,22
Cc1ccn2c(NC3CCCC3)c(-c3ccncc3)nc2c1,0.78,nt,i,nt,89*
COC(C[C@@H](O)[C@@H](C)[C@H](O)COCc1ccccc1)OC,-0.73,nt,nt,nt,nt
CCOC(=O)CSc1c(-c2ccc(Cl)cc2)[nH]c2ccccc12,-0.35,71,i,83,5
O=C(Nc1nc2ccc(S(=O)(=O)N3CCCC3)cc2s1)C1CCCCC1,-1,19,+,16,5
CCOC(=O)C(Oc1ccc2c(-c3ccc(OC)cc3)cc(=O)oc2c1C)c1ccccc1 (stereo not drawn),-1.1,78,i,79,100*
